Where only a bound is given, the exact number is not on record here.

A short description of the assay: Inhibitory activity against MCP-1 induced Calcium flux in […]. Format: functional, cell-based. Conditions: Homo sapiens, THP-1. Put shortly: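 THP-1 cells loaded 30 min with 4 µM Fluo-3 AM at 2 million cells/mL (RPMI, 20 mM HEPES, 0.1% BSA, 5 mM probenecid). Washed into HEPES saline with 1.25 mM CaCl2, 2.5 mM probenecid and 0.1% BSA. Plated at 150,000 cells/well, preincubated 20 min with compound, then stimulated with 10^-7 M hMCP-1. FLIPR fluorescence recorded from 10 s before to 2 min after; maximal signal used.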

For the compound `CCC(c1ccc(Cl)c(Cl)c1)n1c(C(=O)O)cnc1S` (stereo not given), the IC50 was more than 10000 nM.
Under `CCC(c1ccc(Cl)c(Cl)c1)n1c(CO)cnc1S` (stereo not given) stands more than 10000 nM; under `CCCCNC(=O)c1cnc(S)n1C(CC)c1ccc(F)c(F)c1` (stereo not given), more than 10000 nM.
Under `CCC(c1ccc(C(F)(F)F)c(F)c1)n1c(C(=O)OC)cnc1S` (stereo not given) stands 2000 nM; under `CCC(c1ccc(Cl)c(Cl)c1)n1c(S)nc(C(=O)O)c1C(=O)OC` (stereo not given), more than 10000 nM.
Turning to `CCC(c1ccc(C(F)(F)F)c(F)c1)n1c(S)nc(C(=O)OC)c1C(=O)OC` (stereo not given), the IC50 was 20 nM.
The value for `CCC(c1ccc(Cl)c(Cl)c1)n1c(C(=O)OC)cnc1S` (stereo not given) was 200 nM; that for `COC(=O)c1cnc(S)n1C(c1ccc(Cl)c(Cl)c1)C1CC1` (stereo not given) was 2000 nM.
Under `COCC(c1ccc(Cl)c(Cl)c1)n1c(C(=O)OC)cnc1S` (stereo not given) stands 316 nM.
The value for `CCC(c1ccc(F)c(F)c1)n1c(C(=O)N2CCOCC2)cnc1S` (stereo not given) was more than 10000 nM; that for `CCC(c1cccc(Cl)c1)n1c(C(=O)OC)cnc1S` (stereo not given) was more than 10000 nM.
As for `CCCC(c1ccc(Cl)c(Cl)c1)n1c(C(=O)OC)cnc1S` (stereo not given), the IC50 is 158 nM.
Under `CCC(c1ccccc1Cl)n1c(C(=O)OC)cnc1S` (stereo not given) stands more than 10000 nM.
The value for `COC(=O)c1cnc(S)n1C(c1ccc(Cl)c(Cl)c1)c1cccs1` (stereo not given) was more than 10000 nM; that for `CCC(c1ccc(C)c(C)c1)n1c(C(=O)OC)cnc1S` (stereo not given) was more than 10000 nM; that for `CCC(c1ccc(Cl)c(Cl)c1)n1c(S)nc(C(=O)NC)c1C(=O)NC` (stereo not given) was 398 nM.
For `CCC(c1ccc(F)c(F)c1)n1c(C(=O)NC)cnc1S` (stereo not given), the concentration for half-maximal inhibition (IC50) was 2000 nM.
Under `CCC(c1cc(Cl)cc(Cl)c1)n1c(C(=O)OC)cnc1S` (stereo not given) stands more than 10000 nM; under `CCC(c1ccc(Cl)c(Cl)c1)n1c(C(=O)NC)cnc1S` (stereo not given), 316 nM.
Under `CCC(c1ccc(Cl)c(Cl)c1)n1c(S)nc(C)c1C(=O)NC` (stereo not given) stands more than 10000 nM.
Under `CCC(c1ccc(Br)c(Br)c1)n1c(C(=O)OC)cnc1S` (stereo not given) stands 251 nM.
Consider `CCC(c1ccccc1)n1c(C(=O)OC)cnc1S` (stereo not given), for which the half-inhibitory concentration (IC50) was more than 10000 nM.
On to `CC[C@@H](c1ccc(Cl)c(Cl)c1)n1c(C(=O)OC)cnc1S`, for which the IC50 was 126 nM.
Under `CCOC(=O)c1cnc(S)n1C(CC)c1ccc(F)c(F)c1` (stereo not given) stands 316 nM; under `CCC(c1ccc(Cl)c(Cl)c1)n1c(C(=O)OC(C)C)cnc1S` (stereo not given), 316 nM.
The value for `CCC(c1ccc(F)c(C(F)(F)F)c1)n1c(S)nc(C(=O)OC)c1C(=O)OC` (stereo not given) was 100 nM.
Take `COC(=O)c1cnc(S)n1C(c1ccc(Cl)c(Cl)c1)c1ccc(Cl)c(Cl)c1`: the IC50 was more than 10000 nM.
With `CCC(c1ccc(Cl)c(Cl)c1)n1c(S)nc(C)c1C(=O)OC` (stereo not given), the IC50 was 251 nM.
Regarding `CCC(c1ccc(F)c(F)c1)n1c(C(=O)NCC(C)C)cnc1S` (stereo not given), the IC50 is more than 10000 nM.
The value for `CCC(c1cc(F)cc(F)c1)n1c(C(=O)OC)cnc1S` (stereo not given) was more than 10000 nM; that for `COC(=O)c1cnc(S)n1C(C)(C)c1ccc(Cl)c(Cl)c1` was more than 10000 nM.
Under `CCC(c1ccc(Cl)c(Cl)c1)n1c(S)nc(C(N)=O)c1C(N)=O` (stereo not given) stands 63.1 nM; under `CC[C@@H](c1ccc(F)c(F)c1)n1c(S)nc(C(=O)OC)c1C(=O)OC`, 7.94 nM; under `CCC(c1ccc(F)c(F)c1)n1c(C(=O)N2CCCCC2)cnc1S` (stereo not given), more than 10000 nM.
`CCC(c1ccc(Cl)c(Cl)c1)n1c(C#N)cnc1S` (stereo not given): the IC50 was 631 nM.
The value for `CCC(c1ccc(OC)c(OC)c1)n1c(C(=O)OC)cnc1S` (stereo not given) was more than 10000 nM; that for `CC[C@@H](c1ccc(Cl)c(Cl)c1)n1c(C(N)=O)cnc1S` was 39.8 nM; that for `CCC(c1ccc(F)c(F)c1)n1c(S)nc(C(=O)OC)c1C(=O)OC` (stereo not given) was 10 nM.
Under `CC[C@@H](c1ccc(Cl)c(Cl)c1)n1c(S)nc(C(=O)OC)c1C(=O)OC` stands 7.94 nM; under `CCC(c1ccc(Cl)c(Cl)c1)n1c(S)nc(C(=O)OC)c1C(=O)OC` (stereo not given), 10 nM.
Under `CCC(c1ccc(F)c(F)c1)n1c(C(=O)OC)cnc1S` (stereo not given) stands 1260 nM.
As to `CCC(c1cccc(Oc2ccccc2)c1)n1c(C(=O)OC)cnc1S` (stereo not given), the IC50 was more than 10000 nM.
In the case of `COC(=O)c1cnc(S)n1C(C)c1ccc(Cl)c(Cl)c1` (stereo not given), the IC50 was 251 nM.
Under `CCC(c1ccc(C(F)(F)F)cc1)n1c(C(=O)OC)cnc1S` (stereo not given) stands more than 10000 nM; under `CCC(c1ccc(Cl)c(Cl)c1)n1c(C(N)=O)cnc1S` (stereo not given), 50.1 nM; under `CCC(c1ccc(Cl)c(Cl)c1)n1c(S)nc(C(=O)OC)c1C#N` (stereo not given), 39.8 nM.
The value for `CC[C@H](c1ccc(Cl)c(Cl)c1)n1c(C(=O)OC)cnc1S` was 1580 nM.
The value for `CC[C@H](c1ccc(F)c(F)c1)n1c(S)nc(C(=O)OC)c1C(=O)OC` was 2000 nM; that for `CCC(c1ccc(F)c(C(F)(F)F)c1)n1c(C(=O)OC)cnc1S` (stereo not given) was 1000 nM; that for `CCC(c1ccc(Cl)c(Cl)c1)n1c(S)nc(C(N)=O)c1C#N` (stereo not given) was 126 nM.
As to `CCC(c1ccc(F)c(F)c1)n1c(C(=O)N2CCCC2)cnc1S` (stereo not given), the IC50 was more than 10000 nM.
Under `COC(=O)c1cnc(S)n1C(c1ccc(Cl)c(Cl)c1)C1CCCCC1` (stereo not given) stands 10000 nM; under `CCC(c1ccc(F)c(F)c1)n1c(C(N)=O)cnc1S` (stereo not given), 501 nM; under `CC[C@H](c1ccc(Cl)c(Cl)c1)n1c(C(N)=O)cnc1S`, 10000 nM.
The value for `CCC(c1ccc(Cl)cc1)n1c(C(=O)OC)cnc1S` (stereo not given) was more than 10000 nM.
